{"data": "Measured values from different studies", "sample": "plasma", "note": "Protocols differ between the studies behind these lines."}
{"SMILES": "COc1ccc(-c2c(Nc3ccccn3)[nH]c3c(C4=CCCCC4)c(-c4ccccc4)nn3c2=O)cc1", "species": "human", "route": "oral", "dose": "100 mg once daily", "notes": "multiple doses, patients", "Cmax": "3490 ng/mL"}
{"SMILES": "Cc1cc(-c2nccc3c2ccn3CC(=O)Nc2ccc(-c3cnccn3)cn2)ccn1", "species": "human", "route": "oral", "dose": "20 mg", "notes": "single dose", "Cmax": "188 nM"}
{"SMILES": "OC[C@H]1O[C@@H](c2cc(Cc3ccc(C4CC4)cc3)c(Cl)c3c2CCO3)[C@H](O)[C@@H](O)[C@@H]1O", "species": "human", "route": "oral", "dose": "0.3 mg", "notes": "single dose, fasted", "Cmax": "4.5 ng/mL"}
{"SMILES": "CC(=O)N(C)[C@H]1CCN(C(=O)c2cnc3c(c2)C[C@](C)(c2ccc(F)cc2)N3)C1", "species": "male human", "route": "oral", "dose": "30 mg", "notes": "multiple doses, once daily, steady state", "Cmax": "797 nM"}
{"SMILES": "COc1ccc2c(c1)CN(C(=O)CCN1CCC(Cc3ccccc3)CC1)CC[S@@+]2[O-]", "species": "male human", "route": "intravenous", "dose": "0.01 mg/kg", "notes": "healthy volunteers", "Cmax": "21.9 ng/mL"}
{"SMILES": "C=CC(=O)NC1CCN(c2ncc3ncnc(Nc4ccc(Oc5ccc6c(c5)ncn6C)c(C)c4)c3n2)CC1", "species": "male human", "route": "oral", "dose": "60 mg", "notes": "single dose, healthy volunteers", "Cmax": "1160 nM"}
{"SMILES": "CC(C)n1c(C2CCNCC2)nc2c([N+](=O)[O-])c(Br)c(Br)cc21", "species": "human", "route": "oral", "dose": "25 mg", "notes": "patients", "Cmax": "8.77 ng/mL"}
{"SMILES": "O=C(COc1ccc(Cl)cc1)NC12CC(c3nnc([C@H]4C[C@@H](OC(F)(F)F)C4)o3)(C1)C2", "species": "human", "route": "oral", "dose": "145 mg", "notes": "multiple doses, once daily, steady state, healthy volunteers", "Cmax": "9280 nM"}
